Reference: ChEMBL document CHEMBL5543163, “Druglike, 18F-labeled PET Tracers Targeting Fibroblast Activation Protein” (J Med Chem, 2024)

How the values were obtained:
[1] = Octanol/water partition coefficient, logD of compound at 74 kBq incubated for 2 mins by gamma counter method; format: physicochemical
How it was run: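 Octanol and PBS phases were mixed and vortexed for 2 min, then centrifuged at 3,000 rpm for 10 min. Aliquots of 0.5 mL from each phase were γ-counted and corrected for mass and density. LogD was taken as log10 of the octanol/PBS radioactivity ratio.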

[2] = Stability in PBS assessed as compound remaining at 185 kBq measured upto 60 mins by radio-HPLC analysis; format: physicochemical; conditions: read-out: Stability
How it was run: (§1)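 Radiotracer was incubated at 37 °C for up to 60 min in PBS (0.01 M, pH 7.4) or in mouse plasma. Samples were deproteinized with an equal volume of cold ACN and centrifuged. The supernatant was analyzed by radio-HPLC with 30 s fractions γ-counted to give the intact fraction. Triplicates.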

[3] = Stability in CD1 mouse plasma assessed as compound remaining at 185 kBq measured upto 60 mins by radio-HPLC analysis; format: ADME, cell-free; conditions: read-out: Stability; how it was run: as §1
[4] = Stability in PBS assessed as drug degradation at 185 kBq measured upto 60 mins by radio-HPLC analysis; format: physicochemical; conditions: buffer, 1 h; how it was run: as §1
[5] = Stability in CD1 mouse plasma assessed as drug degradation at 185 kBq measured upto 60 mins by radio-HPLC analysis; format: ADME, cell-free; conditions: 1 h; how it was run: as §1
[6] = Stability in female nude mouse harboring null mutation of CD1 antigen complex assessed as compound remaining at 5.1 to 7.4 MBq, iv measured at 60 mins by radio-HPLC analysis; format: ADME, organism-based; conditions: in vivo, dose 5.1-7.4 MBq, read-out: Stability
How it was run: (§2)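 Female CD1 nude mice received 5.1–7.4 MBq i.v. EDTA blood collected at 15, 30 and 60 min p.i. (n=3 per time point) was centrifuged to plasma, deproteinized with cold ACN and centrifuged. The supernatant was analyzed by radio-HPLC with 30 s fractions γ-counted to give the percent intact tracer.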

[7] = Drug uptake in blood of female nude mouse harboring null mutation of CD1 antigen complex at 5.1 to 7.4 MBq, iv measured after 15 to 60 mins by gamma counter analysis; format: ADME, organism-based; conditions: in vivo, dose lower 5.1 MBq, time lower 15 min, dose upper 7.4 MBq, time upper 60 min
How it was run: (§3)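 Female CD1 nude mice, 6–8 weeks old (20–25 g), received the radiotracer through the lateral tail vein. At 15, 30 and 60 min p.i. (n = 3 per time point) blood was drawn by cardiac puncture and the animals were euthanized. Organs were excised, weighed and γ-counted. Uptake is expressed as %ID/g.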

[8] = Drug uptake in liver of female nude mouse harboring null mutation of CD1 antigen complex at 5.1 to 7.4 MBq, iv measured after 15 to 60 mins by gamma counter analysis; format: ADME, organism-based; conditions: in vivo, dose lower 5.1 MBq, time lower 15 min, dose upper 7.4 MBq, time upper 60 min; how it was run: as §3
[9] = Drug uptake in intestine of female nude mouse harboring null mutation of CD1 antigen complex at 5.1 to 7.4 MBq, iv measured after 15 to 60 mins by gamma counter analysis; format: ADME, organism-based; conditions: in vivo, dose lower 5.1 MBq, time lower 15 min, dose upper 7.4 MBq, time upper 60 min; how it was run: as §3
[10] = Drug uptake in kidney of female nude mouse harboring null mutation of CD1 antigen complex assessed as increase in renal excretion at 5.1 to 7.4 MBq, iv measured after 15 to 60 mins by gamma counter analysis; format: ADME, organism-based; conditions: in vivo, dose lower 5.1 MBq, time lower 15 min, dose upper 7.4 MBq, time upper 60 min; how it was run: as §3
[11] = Drug uptake in urinary bladder of female nude mouse harboring null mutation of CD1 antigen complex assessed as increase in renal excretion at 5.1 to 7.4 MBq, iv measured after 15 to 60 mins by gamma counter analysis; format: ADME, organism-based; conditions: in vivo, dose lower 5.1 MBq, time lower 15 min, dose upper 7.4 MBq, time upper 60 min; how it was run: as §3
[12] = Drug uptake in large intestine of female nude mouse harboring null mutation of CD1 antigen complex assessed as increase in renal excretion at 5.1 to 7.4 MBq, iv measured at 60 mins by gamma counter analysis; format: ADME, organism-based; conditions: in vivo, 1 h, dose 5.1-7.4 MBq; how it was run: as §3
[13] = Drug uptake in tumor of female nude mouse harboring null mutation of CD1 antigen complex xenografted with human U-87 MG cells at 5 to 7.4 MBq, iv measured at 60 mins by PET/CT analysis; format: ADME, organism-based, Neoplasm; conditions: in vivo, 1 h, dose 5-7.4 MBq
How it was run: (§4)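 U-87MG xenografts (5×10^6 cells, subcutaneous flank) were grown in female CD1 nude mice to about 200 mm3. Dynamic whole-body PET over 60 min p.i. was followed by CT. Images were reconstructed with OSEM 3D and expressed as %ID/mL to give time-activity curves. For blocking, the FAP inhibitor (5 mg/kg) was given via the tail vein 30 min before the tracer; n=4.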

[14] = Drug uptake in tumor of female nude mouse harboring null mutation of CD1 antigen complex xenografted with human U-87 MG cells at 5 to 7.4 MBq, iv pretreated with (S)-N-(2-(2-cyano-4,4-difluoropyrrolidin-1-yl)-2-oxoethyl)quinoline-4-carboxamide for 30 mins followed by radioligand addition and measured measured after 60 mins by PET/CT analysis; format: ADME, organism-based, Neoplasm; conditions: in vivo, 1 h, dose 5-7.4 MBq; how it was run: as §4
[15] = Drug uptake in skull of female nude mouse harboring null mutation of CD1 antigen complex xenografted with human U-87 MG cells at 5 to 7.4 MBq, iv measured after 60 mins by gamma counter analysis; format: ADME, organism-based; conditions: in vivo, 1 h, dose 5-7.4 MBq
[16] = Drug uptake in tibia of female nude mouse harboring null mutation of CD1 antigen complex xenografted with human U-87 MG cells at 5 to 7.4 MBq, iv measured after 60 mins by gamma counter analysis; format: ADME, organism-based; conditions: in vivo, 1 h, dose 5-7.4 MBq
[17] = Ratio of drug level in tumor to muscle of female nude mouse harboring null mutation of CD1 antigen complex xenografted with human U-87 MG cells at 5 to 7.4 MBq, iv measured at 60 mins postinjection by gamma counter analysis; format: ADME, organism-based; conditions: in vivo, 1 h, dose 5-7.4 MBq
How it was run: (§5)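 Subcutaneous U-87MG xenografts (5×10^6 cells in DPBS, hind flank) were grown in female CD1 nude mice to about 200 mm3. After tail-vein radiotracer injection and a 60 min dynamic PET scan, tissues were harvested at 60 min p.i. and γ-counted (%ID/g). Tumor-to-tissue ratios are means ± SD of individual ratios, n=4 per tracer.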

[18] = Ratio of drug level in tumor to blood of female nude mouse harboring null mutation of CD1 antigen complex xenografted with human U-87 MG cells at 5 to 7.4 MBq, iv measured at 60 mins postinjection by gamma counter analysis; format: ADME, organism-based; conditions: tumour, 1 h, dose 5-7.4 MBq; how it was run: as §5
[19] = Ratio of drug level in tumor to small intestine of female nude mouse harboring null mutation of CD1 antigen complex xenografted with human U-87 MG cells at 5 to 7.4 MBq, iv measured at 60 mins postinjection by gamma counter analysis; format: ADME, organism-based; conditions: in vivo, 1 h, dose 5-7.4 MBq; how it was run: as §5
[20] = Ratio of drug level in tumor to liver of female nude mouse harboring null mutation of CD1 antigen complex xenografted with human U-87 MG cells at 5 to 7.4 MBq, iv measured at 60 mins postinjection by gamma counter analysis; format: ADME, organism-based; conditions: in vivo, 1 h, dose 5-7.4 MBq; how it was run: as §5
[21] = Drug uptake in tumor of female nude mouse harboring null mutation of CD1 antigen complex xenografted with FAP-negative human HT-29 cells at 5 to 7.4 MBq, iv measured after 60 mins by autoradiography; format: ADME, organism-based, Neoplasm; conditions: in vivo, 1 h, dose 5-7.4 MBq
How it was run: (§6)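 Right after imaging and γ-counting, tumors from HT29 or U-87MG xenografts were snap-frozen and embedded in OCT. Sections of 100 µm were exposed overnight to phosphor screens. Non-blocked tumors were compared with tumors from mice pre-injected with the FAP inhibitor.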

[22] = Drug uptake in tumor of female nude mouse harboring null mutation of CD1 antigen complex xenografted with human U-87 MG cells at 5 to 7.4 MBq, iv measured after 60 mins by autoradiography; format: ADME, organism-based, Neoplasm; conditions: in vivo, 1 h, dose 5-7.4 MBq; how it was run: as §6
[23] = Drug uptake in tumor of female nude mouse harboring null mutation of CD1 antigen complex xenografted with human U-87 MG cells with increased FAP positive tumor area at 5 to 7.4 MBq, iv measured after 60 mins by immunohistochemistry analysis; format: ADME, organism-based, Neoplasm; conditions: in vivo, 1 h, dose 5-7.4 MBq
[24] = Drug uptake in tumor of female nude mouse harboring null mutation of CD1 antigen complex xenografted with human HT-29 cells with decreased FAP positive tumor area at 5 to 7.4 MBq, iv measured after 60 mins by immunohistochemistry analysis; format: ADME, organism-based, Neoplasm; conditions: in vivo, 1 h, dose 5-7.4 MBq
[25] = Drug uptake in bone structures of female nude mouse harboring null mutation of CD1 antigen complex xenografted with human U-87 MG cells at 5 to 7.4 MBq, iv measured after 60 mins by gamma counter analysis; format: ADME, organism-based, Bone element; conditions: in vivo, 1 h, dose 5-7.4 MBq
[26] = Stability in female nude mouse harboring null mutation of CD1 antigen complex assessed as drug degradation at 5.1 to 7.4 MBq, iv measured at 60 mins by radio-HPLC analysis; format: ADME, organism-based; conditions: 1 h, dose 5.1-7.4 MBq; how it was run: as §2
[27] = Drug uptake in tumor of female nude mouse harboring null mutation of CD1 antigen complex xenografted with FAP-negative human HT-29 cells at 5 to 7.4 MBq, iv measured at 60 mins by PET/CT analysis; format: ADME, organism-based, Neoplasm; conditions: in vivo, 1 h, dose 5-7.4 MBq
How it was run: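 HT29 xenografts (10×10^6 cells, subcutaneous hind flank) were grown in female CD1 nude mice to about 200 mm3. After tail-vein injection of the tracer, dynamic PET over 60 min was followed by CT. Images were reconstructed with OSEM 3D and tumor uptake was expressed as %ID/mL from time-activity curves, n=4.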

SMILES | logD at 2 min [1] | remaining at 1 h, 185 kBq [2] | remaining at 1 h, 185 kBq [3] | Stability [4] | Stability [5] | Drug uptake [8] | Drug uptake [9] | Drug uptake [10] | Drug uptake [11] | Drug uptake [13] | Drug uptake [14] | Drug uptake [15] | Ratio [17] | Ratio [18] | Ratio [19] | Ratio [20] | Drug uptake [21] | Drug uptake [22] | Drug uptake [23] | Drug uptake [24] | further results
[2H]C([2H])([18F])[N+](C)(C)CCCOc1ccc2nccc(C(=O)NCC(=O)N3CC(F)(F)C[C@H]3C#N)c2c1 | -1.77 | > 70% | > 70% | Stable | Stable | Active | Active | Active | Active | 10.16 %ID/ml | Not Active | Active | 6.54 | 6.35 | 2.43 | 4.77 | Active | Active | Active | Not Active | remaining at 1 h [6]: 56.5%; Drug uptake [7]: 0.24 % ID/g; Drug uptake [12]: 0.38 % ID/g; Drug uptake [16]: 4.33 % ID/g; Drug uptake [25]: Active
COC(C[18F])COc1ccc2nccc(C(=O)NCC(=O)N3CC(F)(F)C[C@H]3C#N)c2c1 (stereo partly drawn) | 0.77 | > 70% | > 70% | Stable | Stable | Active | Active | Active | Active | < 3 %ID/ml | Not Active | Active | 6.48 | 5.01 | 0.22 | 1.64 | Active | Active | Active | Not Active | Stability [26]: Unstable; Drug uptake [27]: 1.86 %ID/ml; Drug uptake [25]: Active
